According to ChEMBL document CHEMBL4190344, “Synthesis of substituted phenanthrene-9-benzimidazole conjugates: Cytotoxicity evaluation and apoptosis inducing studies” (Eur J Med Chem, 2017):
The source made the active and inactive calls. The calls are words filed in the database; no cut-off is given here.

Experiments:
PC-3 [1] = experiment: Induction of apoptosis in human PC3 cells assessed as viable cells level at 5 uM incubated for 24 hrs by annexin V-FITC/propidium iodide dual staining based flow cytometry (reference value: 76.73%); type: functional
How it was run: (§1)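 PC-3 cells were grown 24 h, then treated 24 h at 2.5, 5.0 or 10 µM. Cells were trypsinised, washed twice in ice-cold PBS and stained in binding buffer with Annexin V-FITC followed by propidium iodide at room temperature in the dark. 10,000 cells per sample were run on a flow cytometer, with quadrants scored as live, early apoptotic, late apoptotic or necrotic.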

PC-3 [2] = experiment: Induction of apoptosis in human PC3 cells assessed as necrotic cells level at 10 uM incubated for 24 hrs by annexin V-FITC/propidium iodide dual staining based flow cytometry (reference value: 0.59%); type: functional; how it was run: as §1
PC-3 [3] = experiment: Induction of mitochondrial membrane potential loss in human PC3 cells incubated for 24 hrs by JC1 staining based flow cytometry (reference value: 76.94%); type: functional, cell-based
PC-3 [4] = experiment: Induction of apoptosis in human PC3 cells incubated for 24 hrs by annexin V-FITC/propidium iodide dual staining based flow cytometry; type: functional, cell-based; how it was run: as §1
PC-3 [5] = experiment: Induction of cell death in human PC3 cells assessed as induction of membrane blebbing at 10 uM incubated for 48 hrs by acridine orange and ethidium bromide staining based fluorescence microscopy; type: functional
How it was run: (§2)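 PC-3 cells (1 × 10^6 cells/mL) were treated with compound and kept 48 h at 37 °C, 5% CO2. Acridine orange and ethidium bromide (10 µg/mL) were added in equal volumes. After 10 min, cells were imaged by fluorescence microscopy (ex 488/em 550 nm, 200×).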

PC-3 [6] = experiment: Induction of apoptosis in human PC3 cells assessed as viable cells level at 2.5 uM incubated for 24 hrs by annexin V-FITC/propidium iodide dual staining based flow cytometry (reference value: 76.73%); type: functional; how it was run: as §1
PC-3 [7] = experiment: Induction of mitochondrial membrane potential loss in human PC3 cells assessed as JC1 monomer level at 5 uM incubated for 24 hrs by JC1 staining based flow cytometry (reference value: 22.8%); type: functional
PC-3 [8] = experiment: Induction of mitochondrial membrane potential loss in human PC3 cells assessed as JC1 aggregate level at 10 uM incubated for 24 hrs by JC1 staining based flow cytometry (reference value: 76.94%); type: functional
PC-3 [9] = experiment: Induction of apoptosis in human PC3 cells assessed as late apoptotic cells level at 10 uM incubated for 24 hrs by annexin V-FITC/propidium iodide dual staining based flow cytometry (reference value: 10.92%); type: functional; how it was run: as §1
PC-3 [10] = experiment: Cell cycle arrest in human PC3 cells assessed as accumulation at S phase at 2.10 uM incubated for 24 hrs by propidium iodide staining based flow cytometry (reference value: 13.92%); type: functional
PC-3 [11] = experiment: Induction of cell death in human PC3 cells assessed as induction of apoptotic body formation at 10 uM incubated for 48 hrs by acridine orange and ethidium bromide staining based fluorescence microscopy; type: functional; how it was run: as §2
HCT-116 = experiment: Cytotoxicity in human HCT116 cells incubated for 48 hrs by MTT assay; type: functional, cell-based; details: HCT-116, 48 h
How it was run: (§3)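 Cells (1 × 10^4/well) were seeded in medium with 10% FBS and left 24 h at 37 °C. Compound diluted in medium was then added, alongside a vehicle control, for 48 h. MTT (5 mg/mL stock) was added for 4 h, formazan dissolved in DMSO and absorbance read at 570 nm.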

PC-3 [12] = experiment: Induction of apoptosis in human PC3 cells assessed as induction of horse-shoe shaped nuclei formation at 2.5 to 10 uM incubated for 48 hrs by DAPI staining based fluorescence microscopy; type: functional, cell-based
How it was run: (§4)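 Compound-treated PC-3 cells were PBS-washed, permeabilised with 0.1% Tween 20 for 10 min and stained with 1 µM DAPI. Nuclear morphology was viewed by fluorescence microscopy at ex 359/em 461 nm, 200×.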

PC-3 [13] = experiment: Cell cycle arrest in human PC3 cells assessed as accumulation at S phase at 5 uM incubated for 24 hrs by propidium iodide staining based flow cytometry (reference value: 13.92%); type: functional
PC-3 [14] = experiment: Induction of apoptosis in human PC3 cells assessed as early apoptotic cells level at 2.5 uM incubated for 24 hrs by annexin V-FITC/propidium iodide dual staining based flow cytometry (reference value: 11.76%); type: functional; how it was run: as §1
PC-3 [15] = experiment: Cell cycle arrest in human PC3 cells assessed as accumulation at subG1 phase at 5 uM incubated for 24 hrs by propidium iodide staining based flow cytometry (reference value: 1.71%); type: functional
PC-3 [16] = experiment: Cell cycle arrest in human PC3 cells assessed as accumulation at S phase at 2.5 uM incubated for 24 hrs by propidium iodide staining based flow cytometry (reference value: 13.92%); type: functional
PC-3 [17] = experiment: Cell cycle arrest in human PC3 cells assessed as accumulation at subG1 phase at 2.5 uM incubated for 24 hrs by propidium iodide staining based flow cytometry (reference value: 1.71%); type: functional
PC-3 [18] = experiment: Induction of apoptosis in human PC3 cells assessed as late apoptotic cells level at 2.5 uM incubated for 24 hrs by annexin V-FITC/propidium iodide dual staining based flow cytometry (reference value: 10.92%); type: functional; how it was run: as §1
PC-3 [19] = experiment: Induction of reactive oxygen species in human PC3 cells at 2.5 to 10 uM pre-incubated with NAC before compound addition for 6 hrs by DCFDA dye based spectrofluorometry; type: functional, cell-based
How it was run: (§5)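 PC-3 cells (1 × 10^6 cells/mL) adhered overnight, then were treated at 2.5, 5.0 or 10.0 µM. Medium was replaced with DCFDA 10 µM for 30 min in the dark, and fluorescence read by spectrofluorometer at ex 488/em 525 nm. N-acetyl cysteine pretreatment before compound and H2O2 were used as comparisons.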

PC-3 [20] = experiment: Induction of reactive oxygen species in human PC3 cells at 2.5 to 10 uM incubated for 6 hrs by DCFDA dye based spectrofluorometry; type: functional, cell-based; how it was run: as §5
PC-3 [21] = experiment: Induction of mitochondrial membrane potential loss in human PC3 cells assessed as JC1 aggregate level at 2.5 uM incubated for 24 hrs by JC1 staining based flow cytometry (reference value: 76.94%); type: functional
PC-3 [22] = experiment: Induction of apoptosis in human PC3 cells assessed as induction of condensed nuclei formation at 2.5 to 10 uM incubated for 48 hrs by DAPI staining based fluorescence microscopy; type: functional, cell-based; how it was run: as §4
PC-3 [23] = experiment: Induction of apoptosis in human PC3 cells assessed as necrotic cells level at 5 uM incubated for 24 hrs by annexin V-FITC/propidium iodide dual staining based flow cytometry (reference value: 0.59%); type: functional; how it was run: as §1
PC-3 [24] = experiment: Cell cycle arrest in human PC3 cells assessed as accumulation at G0/G1 phase at 2.10 uM incubated for 24 hrs by propidium iodide staining based flow cytometry (reference value: 106.67%); type: functional
HCT-15 = experiment: Cytotoxicity in human HCT15 cells incubated for 48 hrs by MTT assay; type: functional, cell-based; details: HCT-15, 48 h
How it was run: as §3, with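 “nm. IC50 taken as the concentration giving 50% inhibition.” for “nm.”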

MDA-MB-453 = experiment: Cytotoxicity in human MDA-MB-453 cells incubated for 48 hrs by MTT assay; type: functional, cell-based; details: MDA-MB-453, 48 h
How it was run: as §3, with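 “nm. IC50 taken as the concentration giving 50% inhibition.” for “nm.”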

COc1ccc2cc(-c3nc4ccc(F)cc4[nH]3)c3cc(OC)c(OC)cc3c2c1
Activity (PC-3 [1]): 32.12%
Activity (PC-3 [2]): 0.36%
Activity (PC-3 [3]): Dose-dependent effect
Activity (PC-3 [4]): Dose-dependent effect
Activity (PC-3 [5]): Active
Activity (PC-3 [6]): 38.69%
Activity (PC-3 [7]): 67.42%
Activity (PC-3 [8]): 4.29%
Activity (PC-3 [9]): 49.02%
Activity (PC-3 [10]): 11.76%
Activity (PC-3 [11]): Active
IC50 (HCT-116): > 20 µM
Activity (PC-3 [12]): Active
Activity (PC-3 [13]): 14.21%
Activity (PC-3 [14]): 36.2%
Activity (PC-3 [15]): 5.01%
Activity (PC-3 [16]): 11.3%
Activity (PC-3 [17]): 3.08%
Activity (PC-3 [18]): 24.89%
Activity (PC-3 [19]): inactive
Activity (PC-3 [20]): Dose-dependent effect
Activity (PC-3 [21]): 66.43%
Activity (PC-3 [22]): Active
Activity (PC-3 [23]): 0.44%
Activity (PC-3 [24]): 38.61%
IC50 (HCT-15): > 20 µM
IC50 (MDA-MB-453): 6.61 µM
